Data on three compounds can be found in article PMC11564230 (Clinical Drug Investigation, 2024).

Series [1] is described as follows: Safety in the clinical study. The following applies: for AEs of severity Mild, % / AEs of severity Moderate, % / AEs of severity Severe, % / AEs with outcome Recovered/resolved, % / AEs with outcome Recovering/resolving, % / AEs with relationship to study product Possible, % / AEs with relationship to study product Probable, % / AEs with relationship to study product Unlikely, % / Decreased appetite, % / Gastrointestinal disorders (SOC), % / General disorders and administration site conditions (SOC), % / Headache, % / Metabolism and nutrition disorders (SOC), % / Nausea, % / Nervous system disorders (SOC), % / Serious AEs, % / Vomiting, % / Treatment emergent AEs, %: percent of individuals; for Overall tolerability in the clinical study: T2DM. In kind it is in vivo, human. In outline: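 Adverse events and hypoglycaemia recorded continuously; treatment-emergent if from dosing to 35 days post-dose. Hypoglycaemia was BG-confirmed (BG < 2.8 mmol/L, i.e. PG < 3.1 mmol/L) or severe (needing assistance). Antibody samples taken pre-dose and at days 14, 28 and 35; validated assays. Anti-icodec-positive samples tested for human insulin cross-reactivity. Descriptive statistics.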

Series [2] is described as follows: Clinical single-dose pharmacokinetics of semaglutide in plasma. In kind it is in vivo, human. The settings on record: T2DM, single s.c. dose 0.5 mg semaglutide. In outline: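 Same crossover design in T2DM adults: single s.c. dose of 1 mg/mL (243 nmol/mL) product, 6–9 week washout. EDTA plasma drawn pre-dose to 840 h (35 days), kept on ice 10 min, spun 1500g 10 min 4 °C, stored −20 °C. Measured by validated LC-MS/MS. Log-transformed Cmax analysed by linear normal model with treatment, period and participant as fixed effects.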

The conditions of series [3]: insulin-naïve T2DM, phase 3 ONWARDS 1 and 3; cited from earlier work.
Series [4] is described as follows: Clinical single-dose pharmacokinetics of insulin icodec in serum. The following applies: T2DM, single s.c. dose 175 U icodec. In kind it is in vivo, human. In outline: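 T2DM adults (18–64 y, metformin ± one OAD, 80–120 kg, HbA1c 6.0–8.5%) in a randomised, double-blind, three-period crossover. Single s.c. dose of 700 U/mL product; washout 6–9 weeks. Serum sampled pre-dose to 840 h, clotted 30 min at RT, spun 1500g 10 min 4 °C, stored −20 °C; validated LOCI. Log Cmax fitted by linear model (treatment, period, participant fixed); tmax descriptive.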

Where [5] appears, read: number of events, treatment emergent.

On to `CC[C@H](C)[C@H](NC(=O)[C@H](Cc1ccccc1)NC(=O)[C@H](CCC(=O)O)NC(=O)[C@H](CCCCNC(=O)COCCOCCNC(=O)COCCOCCNC(=O)CC[C@H](NC(=O)CCCCCCCCCCCCCCCCC(=O)O)C(=O)O)NC(=O)[C@H](C)NC(=O)[C@H](C)NC(=O)[C@H](CCC(N)=O)NC(=O)CNC(=O)[C@H](CCC(=O)O)NC(=O)[C@H](CC(C)C)NC(=O)[C@H](Cc1ccc(O)cc1)NC(=O)[C@H](CO)NC(=O)[C@H](CO)NC(=O)[C@@H](NC(=O)[C@H](CC(=O)O)NC(=O)[C@H](CO)NC(=O)[C@@H](NC(=O)[C@H](Cc1ccccc1)NC(=O)[C@@H](NC(=O)CNC(=O)[C@H](CCC(=O)O)NC(=O)C(C)(C)NC(=O)[C@@H](N)Cc1cnc[nH]1)[C@@H](C)O)[C@@H](C)O)C(C)C)C(=O)N[C@@H](C)C(=O)N[C@@H](Cc1c[nH]c2ccccc12)C(=O)N[C@@H](CC(C)C)C(=O)N[C@H](C(=O)N[C@@H](CCCNC(=N)N)C(=O)NCC(=O)N[C@@H](CCCNC(=N)N)C(=O)NCC(=O)O)C(C)C` [Semaglutide, semaglutide], for which the “Participants positive for anti-semaglutide antibodies” value in series [1] (assessed following IcoSema administration) is reported as “No participants were positive”. In addition, in series [1] (treatment emergent), the “AEs of severity Mild, %” value is recorded as “(57.1) %”; the “AEs of severity Moderate, %” value was “(17.9) %”; the “AEs of severity Severe, %” value is “(0.0) %”; the “AEs with outcome Recovered/resolved, %” value is on record as “(60.7) %”. In series [1] (treatment emergent), the “AEs with outcome Recovering/resolving, %” value is given as “(0.0) %”; the “AEs with relationship to study product Possible, %” value is on record as “(28.6) %”; the “AEs with relationship to study product Probable, %” value is on record as “(42.9) %”; the “AEs with relationship to study product Unlikely, %” value is “(21.4) %”. Further, in series [1] (treatment emergent), the “Decreased appetite, %” value is on record as “(17.9) %”; the “Gastrointestinal disorders (SOC), %” value is on record as “(42.9) %”; the “General disorders and administration site conditions (SOC), %” value is reported as “(14.3) %”; the “Headache, %” value is reported as “(7.1) %”. Also, in series [1] (treatment emergent), the “Metabolism and nutrition disorders (SOC), %” value was “(21.4) %”; the “Nausea, %” value is on record as “(21.4) %”; the “Nervous system disorders (SOC), %” value is on record as “(17.9) %”; the “Serious AEs, %” value is recorded as “(0.0) %”. In addition, in series [1] (treatment emergent), the “Vomiting, %” value is on record as “(7.1) %”. In addition, in series [1] (until 35 days after dosing), the “Treatment emergent AEs, %” value is recorded as “(60.7) %”. Also, in series [1] (single s.c. dose), the “Overall tolerability in the clinical study” value is “well-tolerated”. The “Maximum concentration after single dose (Cmax,SD,Semaglutide), LS mean” value in series [2] (plasma, LS mean, N 30/28) stood at 8 nM. Besides, the “Median time to maximum semaglutide concentration after single dose (tmax,SD,Semaglutide)” value in series [2] (median) is 84 h.
Consider insulin degludec, for which the “Rate of clinically significant or severe hypoglycaemia” value in series [3] is on record as < 1 episode per patient-year of exposure.
With insulin icodec, the “Treatment-emergent BG confirmed hypoglycaemic episodes” value in series [1] (BG < 2.8 mmol/L, PG < 3.1 mmol/L, single s.c. dose, until 35 days after dose) is reported as “three”. Also, the “Participants positive for anti-icodec antibodies at least once during the study” value in series [1] (assessed following IcoSema and icodec administration) amounted to 13 participants. In series [1] (setting [5]), the “AEs of severity Mild, E” value was 23; the “AEs of severity Moderate, E” value was determined as 6; the “AEs of severity Severe, E” value came to 1; the “AEs with outcome Recovered/resolved, E” value turned out to be 30. Further, in series [1] (setting [5]), the “AEs with outcome Recovering/resolving, E” value was 0; the “AEs with relationship to study product Possible, E” value is 14; the “AEs with relationship to study product Probable, E” value is listed as 4; the “AEs with relationship to study product Unlikely, E” value was found to be 12. In series [1] (setting [5]), the “Decreased appetite, E” value turned out to be 3; the “Gastrointestinal disorders (SOC), E” value is 5; the “General disorders and administration site conditions (SOC), E” value was found to be 2; the “Headache, E” value is 5. Moreover, in series [1] (setting [5]), the “Metabolism and nutrition disorders (SOC), E” value is listed as 3; the “Nausea, E” value came out at 0; the “Nervous system disorders (SOC), E” value turned out to be 5; the “Serious AEs, E” value is 1. Moreover, in series [1] (setting [5]), the “Vomiting, E” value is 0. Further, the “Treatment emergent AEs, E” value in series [1] (number of events, until 35 days after dosing) turned out to be 30. Besides, in series [1] (of the anti-icodec antibody positive participants), the “Participants positive for anti-icodec antibodies cross-reacting to human insulin at least once” value was 12 participants. In series [1] (treatment emergent), the “AEs of severity Mild, %” value is listed as “(42.9) %”; the “AEs of severity Moderate, %” value is recorded as “(17.9) %”; the “AEs of severity Severe, %” value is “(3.6) %”; the “AEs with outcome Recovered/resolved, %” value is listed as “(53.6) %”. Further, in series [1] (treatment emergent), the “AEs with outcome Recovering/resolving, %” value was “(0.0) %”; the “AEs with relationship to study product Possible, %” value was “(28.6) %”; the “AEs with relationship to study product Probable, %” value is given as “(10.7) %”; the “AEs with relationship to study product Unlikely, %” value was “(32.1) %”. Besides, in series [1] (treatment emergent), the “Decreased appetite, %” value was “(10.7) %”; the “Gastrointestinal disorders (SOC), %” value was “(14.3) %”; the “General disorders and administration site conditions (SOC), %” value is “(7.1) %”; the “Headache, %” value was “(14.3) %”. In series [1] (treatment emergent), the “Metabolism and nutrition disorders (SOC), %” value was “(10.7) %”; the “Nausea, %” value is on record as “(0.0) %”; the “Nervous system disorders (SOC), %” value was “(14.3) %”; the “Serious AEs, %” value is listed as “(3.6) %”. For the same compound, the “Vomiting, %” value in series [1] (treatment emergent) is on record as “(0.0) %”. In addition, the “Treatment emergent AEs, %” value in series [1] (until 35 days after dosing) is on record as “(53.6) %”. Besides, the “Overall tolerability in the clinical study” value in series [1] (single s.c. dose) is “well-tolerated”. Further, the “Rate of clinically significant or severe hypoglycaemia” value in series [3] is reported as < 1 episode per patient-year of exposure. Also, in series [4] (serum, LS mean, N 30/28), the “Maximum concentration after single dose (Cmax,SD,Icodec), LS mean” value is 95 nM. The “Median time to maximum icodec concentration after single dose (tmax,SD,Icodec)” value in series [4] (median) came to 24 h.
